MC4R barr agon – human MC4R agonism via beta-arrestin | P32245 | AID 540308 | U2OS MC4R beta-arrestin complementation, luminescence; percent of melanotan II response, DMSO zero | hit rate 0.98% among 360,000 | activation, % at 8.9 µM;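 active means activation above a per-plate cutoff, the mean activation of sample wells on that plate plus 3 SD, cut at about 8% in these data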
Target sequence (P32245 whole entry, looked up): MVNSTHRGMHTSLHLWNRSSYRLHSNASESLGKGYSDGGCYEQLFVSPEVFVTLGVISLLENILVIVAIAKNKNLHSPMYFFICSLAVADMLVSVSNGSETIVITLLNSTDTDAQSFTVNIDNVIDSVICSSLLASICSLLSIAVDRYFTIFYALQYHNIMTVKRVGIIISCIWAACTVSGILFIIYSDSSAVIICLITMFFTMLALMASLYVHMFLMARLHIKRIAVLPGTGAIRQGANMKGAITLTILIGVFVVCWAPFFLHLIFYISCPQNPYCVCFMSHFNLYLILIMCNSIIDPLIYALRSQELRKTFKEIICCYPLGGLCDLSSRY
MC4R antag cAMP – human MC4R antagonism in cAMP assay. MC4R-expressing cells, MTII-stimulated cAMP, LANCE TR-FRET. inhibition, % at 6.5 µM. hit rate 0.48% among 360,000;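 active means inhibition above its plate's cutoff, the mean of tested wells on that plate plus 3 SD, cut at about 29% in these data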;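 further: 0% = Melanotan II alone and 100% = Melanotan II plus saturating MCL0020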
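Assay system: human MC4R-expressing U2OS cells; reagent: Melanotan II stimulation of cells; dosing: 6.5 µM single dose; timing: compound 30 min, challenge 1 h, detection 1 h; signal: TR-FRET cAMP assay; replicates: one well per compound, no replicates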
ATG4B inh – inhibitors of human ATG4B cysteine protease; Q9Y4P1; ATG4B cleavage of LC3-PLA2, NBD-HPC fluorescence, 1 h; inhibition, % at 8.33 µM; hit rate 0.51% among 340,000; in the data active means inhibition above about 40%
SMARCA2 activ – activators of SMARCA2 function; MG213 cells, MMTV-luciferase reporter, dexamethasone, overnight; activation, % at 9.1 µM; hit rate 1% among 370,000; AID 652017; in the data active means activation above about 7.8%;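 further: 0% = vehicle wells and 100% = reference activator wells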
MPTP inh – blocks calcium-induced mitochondrial swelling; isolated mouse mitochondria, Ca2+ swelling absorbance, 30 min; inhibition, % at 10 µM; hit rate 1.4% among 360,000; AID 602449;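 active means inhibition of 50% or more, scaled per plate between neutral and stimulator controls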;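 further: 0% = DMSO wells given calcium and 100% = 1 mM EGTA wells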
SMARCA2 conf – SMARCA2 activation, confirmation screen. shares compounds with SMARCA2 activ. MG213 cells, MMTV-luciferase with dexamethasone, luminescence, overnight; MG213 cells expressing E1A, Rb sequestered; DMSO wells 0%, reference activator 100%. activation, % at 9.1 µM. hit rate 30% among 3,500;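 active means activation above its plate's cutoff, the mean activation of tested wells plus 3 SD, cut at about 7.9% in these data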
GAL4-VP16 Luc – counter-screen for SMARCA2 activators: GAL4-VP16 luciferase reporter activation | AID 686939 | activation, % at 9.1 µM | shares compounds with SMARCA2 activ | HEK293 GAL4-VP16 pG5luc reporter, luciferase luminescence; scaled: DMSO wells 0%, SAHA wells 100% | hit rate 41% among 3,500;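 active means activation above the solvent-only control well mean plus 3 SD, averaged across control plates, cut at about 5.2% in these data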
An asterisk follows results filed as active; . = no result given. Most compounds without a hit are left out; they make up all but 4.1% or so of the library.

SMILES	MC4R barr agon	MC4R antag cAMP	ATG4B inh	SMARCA2 activ	MPTP inh	SMARCA2 conf	GAL4-VP16 Luc
COc1cc(NC(=O)C2CCCN(S(=O)(=O)c3cccc4cccnc34)C2)cc(OC)c1 (stereo unspecified)	.	.	.	-3	.	.	.
C/C(=N/OCc1ccc(Br)cc1)c1ccccn1	8.6*	-3	12	9.1*	-1	7	8.7*
CCCn1nc(C(=O)N2CCN(c3ccccn3)CC2)c2ccccc2c1=O	1	-5	7	8.1*	-3	-2	2
CC(C)(C)N1NC(=O)Nc2ccccc2C1=O	-2	-1	-6	9.6*	0	-3	0
CC(NCc1ccco1)C(=O)N1CCOCC1 (stereo unspecified)	.	.	.	-3	.	.	.
CCOc1ccccc1NC(=S)N1CCC(NC(=O)NC23CC4CC(CC(C4)C2)C3)CC1	0	0	-5	-2	0	.	.
CCCn1c(=S)[nH]c2cc(C(=O)N3CCN(c4ccccc4)CC3)ccc2c1=O	-2	0	.	-3	2	.	.
Cc1ccc(-n2nnnc2SCC(=O)NC(=O)Nc2ccc3c(c2)OCCO3)cc1	4	4	-22	2	4	.	.
CC(=O)N1CCn2c3ccc(C)cc3c3cccc1c32	-1	-5	-10	8.4*	1	6	3
O=C(Nc1ccc(F)cc1)C(c1ccccc1)N1CCN(c2ccncc2)CC1 (stereo unspecified)	.	.	.	8.3*	1	2	0
Cc1ccc(C(=O)c2cnc3cc4c(cc3c2S(=O)(=O)c2ccccc2)OCCO4)cc1	-2	-1	35	9.5*	1	0	5.5*
COc1ccc(C2CC(=O)C(c3ccccc3OC)=CN2Cc2ccccc2)cc1 (stereo unspecified)	.	.	.	-3	.	.	.
O=C(NCCc1ccccc1)c1cnc2sccn2c1=O	1	-4	-8	9.6*	-1	8.3*	9.4*
O=C(NCc1ccccc1)[C@@H]1CCCN1C(=O)[C@H]1CCCN1C(=O)c1ccc(F)c(C(F)(F)F)c1	.	.	.	4	.	.	.
Cc1cc(NS(=O)(=O)c2ccc(NC(=O)CSc3nnc(-c4ccco4)n3-c3ccc(Cl)cc3)cc2)nc(C)n1	.	.	.	-8	.	.	.
COC(=O)[C@H](C(C)C)N1CCc2nnn(Cc3ccc(C)cc3)c2-c2cc(F)ccc2S1(=O)=O	.	.	.	-4	.	.	.
COc1ccc(C2N=C(c3ccccc3)NO2)cc1OC (stereo unspecified)	1	-1	3	8.6*	3	14*	9.6*
CCCCNC(=O)c1[nH]c(C2CCNCC2)nc1-c1cccc(C(F)(F)F)c1	.	.	.	-3	6	.	.
O=[N+]([O-])c1ccc(CSc2nnc(-c3cccc(Cl)c3)n2Cc2ccco2)cc1	.	.	.	-7	.	.	.
Nc1cccc(N=[N+]([O-])c2cccc(N)c2)c1	-2	7	3	8.8*	-1	13*	6.9*
O=[N+]([O-])c1ccccc1N/N=C/c1cc2ccccc2nc1Cl	2	15	12	8.2*	4	11*	5.3*
Cc1ccc(NC(=O)COC(=O)C2CCC(=O)N2)c([N+](=O)[O-])c1 (stereo unspecified)	-3	3	-1	13*	2	-2	1
Cc1ccc([C@H]2C(C(=O)O)=CC[C@@H](c3cccc(Cl)c3)N2S(=O)(=O)c2ccc(C)cc2)cc1	0	8	2	-1	7	.	.
COc1ccc(OC)c(CN2C(=O)CCCC2(C)c2nnnn2C2CCCC2)c1 (stereo unspecified)	.	.	.	-2	.	.	.
COc1ccc(CC(=O)Nc2ccc(-c3cn4ccccc4n3)cc2)cc1	0	-3	1	5	-1	.	.
CCC(N=c1cc(-c2ccc(OC)cc2)oc2ccc(C)cc12)C(=O)O (stereo unspecified)	1	-9	-1	17*	-4	11*	8.8*

Source: PubChem
